Each structure is given as a SMILES string. Several values for one entry are separate records, joined by “and”; a condition that tells them apart may be missing. Equal entries are not always repeated.

The subject of assay [1] is Mus musculus. Kind of assay: Behavioral time in mouse face to face assay at 0 umol/kg administered. It counts as functional. The method in brief: (§1)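 Male CF-1 mice (Charles River, 19-29 g), 8 pairs per dose, dosed sc, ip or orally in 0.25% methylcellulose or 0.1% citric acid; 30 min absorption housed with familiar partner. Pairs from different home cages placed in small litter-floored cage; face-to-face interaction duration scored visually for 3 min. Wilcoxon rank sum (two-tailed) vs daily control, p < 0.05.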

For assay [2], the system named is Mus musculus. Description: Behavioral time in mouse face to face assay at 3.2 umol/kg administered. It counts as functional. The method in brief: as §1
In assay [3] the test system is Mus musculus. Description: Behavioral time in mouse isolation-induced aggression assay 32 umol/kg administered peritoneally. It counts as functional. The settings on record: in the assay text read “administered orally” for “administered peritoneally”. The method in brief:
(§2)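 Male CF-1 mice. Residents were isolated singly for at least 1 month; group-housed intruders were kept 4-6/cage. Mice weighed 28-30 g at first test. Residents got drug ip or orally in 0.25% methylcellulose or 0.1% citric acid 30 min before an untreated intruder was introduced. Latency to fighting was recorded, capped at 600 s. Dosing was blind, 6/group (vehicle n = 12), Wilcoxon rank sum.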

The subject of assay [4] is Mus musculus. Kind of assay: Behavioral time in mouse isolation-induced aggression assay 0 umol/kg administered peritoneally. The class given is functional. The settings on record: in the assay text read “administered orally” for “administered peritoneally”. In short, it runs like this:
as §2

Assay [5] deals with Mus musculus. Kind of assay: Behavioral time in mouse face to face assay at 0.3 umol/kg administered. The class given is functional. The method in brief:
as §1

The test system of assay [6] is Mus musculus. Description: Behavioral time in mouse face to face assay at 32 umol/kg administered. It counts as functional. In short, it runs like this:
as §1

The test system of assay [7] is Mus musculus. Description: Tested in vivo for the effective dose administered orally in mouse hypothermia assay. To be noted: po. It counts as functional. The method in brief: (§3)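 Charles River CF-1 mice (18-22 g, 4 per dose), housed individually 20 min before testing. Rectal temperature taken before dosing and 20 min after (sc 0.1 mL; oral 0.2 mL by gavage needle). A drop of ≥2 °F counted as positive. Doses started at 30 mg/kg and fell by half-log until 0/4 responded.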

The test system of assay [8] is Mus musculus. Kind of assay: Behavioral time in mouse isolation-induced aggression assay at 33 umol/kg administered perorally (*P<0.05). The class given is functional. The method in brief: as §2
The test system of assay [9] is Mus musculus. Kind of assay: Behavioral time in mouse isolation-induced aggression assay at 0 umol/kg administered perorally (*P<0.05). The class given is functional. The method in brief:
as §2

For assay [10], the system named is Mus musculus. Description: Behavioral time in mouse face to face assay at 0 umol/kg administered perorally. It counts as functional. In short, it runs like this: as §1
The subject of assay [11] is Mus musculus. Description: In vivo effective dose administered subcutaneously in mouse hypothermia assay. It counts as functional. To be noted: sc. In short, it runs like this:
as §3

The test system of assay [12] is Mus musculus. Description: Tested in vivo for the maximum temperature decrease in mouse hypothermia assay. The class given is functional. The method in brief: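 CF-1 mice (18-22 g, 4 per dose), dosed sc or orally. Rectal temperature measured before dosing and 20 min after. The mean maximum temperature drop (°F) at 20 min after any dose is recorded as an efficacy index.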

Assay [13] relates to Mus musculus. Description: Behavioral time in mouse isolation-induced aggression assay at 10 umol/kg administered intraperitoneally (*P<0.05). The class given is functional. The method in brief:
as §2

Assay [14] concerns Mus musculus. Kind of assay: (§4) Behavioral time in mouse isolation-induced aggression assay at 0 umol/kg administered intraperitoneally. It counts as functional. In short, it runs like this: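 Isolated male CF-1 resident mice, housed singly ≥1 month and weighing 28-30 g at testing, were dosed ip or orally in 0.25% methylcellulose or 0.1% citric acid. Dosing was blind, 6 per group (n=12 vehicle). After 30 min an untreated group-housed intruder was introduced. Latency to fighting was recorded, capped at 600 s. Residents rested ≥3 days before reuse. Wilcoxon rank sum.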

Assay [15] deals with Mus musculus. Kind of assay: Behavioral time in mouse face to face assay at 3.3 umol/kg administered perorally (*P<0.05). It counts as functional. In short, it runs like this: as §1
Assay [16] has as its system Mus musculus. Description: Behavioral time in mouse face to face assay at 33 umol/kg administered perorally (*P<0.05). The class given is functional. The method in brief: as §1
The subject of assay [17] is Mus musculus. Description: Behavioral time in mouse face to face assay at 0.3 umol/kg administered perorally (*P<0.05). The class given is functional. In short, it runs like this: as §1
The test system of assay [18] is Mus musculus. Kind of assay: Behavioral time in mouse isolation-induced aggression assay at 10 umol/kg administered perorally (*P<0.05). It counts as functional. The method in brief: as §2
For assay [19], the system named is Mus musculus. Description: Behavioral time in mouse face to face assay at 0.03 umol/kg administered perorally. The class given is functional. In short, it runs like this: as §1
The test system of assay [20] is Rattus norvegicus. Description: Effect on the synthesis rate of 5 HTP accumulation at the dose of 3.5 umol/kg in the rat ventral limbic brain region. The class given is functional, Limbic system. The method in brief: (§5)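 Male Sprague-Dawley rats dosed sc with drug or vehicle at time zero. NSD 1015 (100 mg/kg ip) given 15 min later to block aromatic decarboxylase. Brain DOPA and 5-HTP measured by electrochemical detection with peak integration. Expressed as percent change from NSD 1015 plus saline controls. Control and test groups N = 6 each, compared by unpaired t test.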

Assay [21] is filed under the species Felis catus. Description: Maximum decrease observed. It counts as functional. Further details: unit not given here.
Assay [22] deals with Mus musculus. Description: Behavioral time in mouse face to face assay at 36 umol/kg administered subcutaneously. The class given is functional. In short, it runs like this:
as §1

In assay [23] the test system is Felis catus. Description: Dose on arterial blood pressure (BP) in anesthetized cat. The class given is functional. In short, it runs like this: (§6)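 Adult cats (2.5-4.0 kg) anesthetized with ketamine 11 mg/kg im, then chloralose 80 mg/kg iv. Femoral artery cannulated for blood pressure, femoral vein for drug. Ventilated, paralyzed with gallamine 4 mg/kg iv, rectal temperature held at 37-38 °C. Cumulative iv doses given at 20-min intervals. Maximum decrease reported following a 1 mg/kg iv dose.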

Assay [24] relates to Mus musculus. Description: Behavioral time in mouse face to face assay at 0.4 umol/kg administered subcutaneously. The class given is functional. In short, it runs like this: as §1
Assay [25] deals with Mus musculus. Kind of assay: Behavioral time in mouse face to face assay at 0 umol/kg administered subcutaneously. It counts as functional. The method in brief:
as §1

The subject of assay [26] is Felis catus. Kind of assay: Maximum decrease on arterial blood pressure at 1 mg/kg. It counts as functional. The method in brief:
as §6

The test system of assay [27] is Rattus norvegicus. Description: Effect on the synthesis rate of dopamine (DOPA) accumulation at the dose of 3.5 uM/kg in the rat ventral limbic brain region. It counts as functional, Limbic system. In short, it runs like this:
as §5

For assay [28], the system named is Mus musculus. Description: Behavioral time in mouse face to face assay at 3.5 umol/kg administered subcutaneously. It counts as functional. The method in brief:
as §1

The species entered for assay [29] is Felis catus. Description: Dose at which the SND has been reduced to 50% of the pretreatment value. The class given is functional. In short, it runs like this: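 Adult cats (2.5-4.0 kg), ketamine 11 mg/kg im then chloralose 80 mg/kg iv, ventilated, gallamine-paralyzed, rectal temperature 37-38 °C. Sympathetic nerve discharge quantified by cumulative integration. Cumulative iv doses were given at 20-min intervals. Value is the dose reducing discharge to 50% of pretreatment.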

The test system of assay [30] is Mus musculus. Description: Behavioral time in mouse face to face assay at 11 umol/kg administered perorally. The class given is functional. The method in brief: as §1
The test system of assay [31] is Mus musculus. Kind of assay: Behavioral time in mouse face to face assay at 3.5 umol/kg administered perorally. The class given is functional. In short, it runs like this:
as §1

The subject of assay [32] is Mus musculus. Kind of assay: Behavioral time in mouse isolation-induced aggression assay at 11 umol/kg administered perorally. The class given is functional. In short, it runs like this:
as §2

Assay [33] relates to Mus musculus. Description: Behavioral time in mouse isolation-induced aggression assay at 11 umol/kg administered intraperitoneally (*P<0.05). The class given is functional. In short, it runs like this:
as §2

Assay [34] has as its system Mus musculus. Kind of assay: Behavioral time in mouse isolation-induced aggression assay at 3.5 umol/kg administered perorally. It counts as functional. In short, it runs like this:
as §2

In assay [35] the test system is Mus musculus. Description: Behavioral time in mouse isolation-induced aggression assay at 35 umol/kg administered perorally (*P<0.05). It counts as functional. In short, it runs like this:
as §2

Assay [36] has as its system Mus musculus. The assay is described as §4. It counts as functional. In short, it runs like this: as §2
This is another data set of the same source.

Assay [37] deals with Mus musculus. Kind of assay: Behavioral time in mouse face to face assay at 35 umol/kg administered perorally. The class given is functional. The method in brief: as §1
Assay [38] relates to Mus musculus. Description: Behavioral time in mouse isolation-induced aggression assay at 0 umol/kg administered perorally. It counts as functional. In short, it runs like this:
as §2

In assay [39] the test system is Mus musculus. Kind of assay: Behavioral time in mouse isolation-induced aggression assay at 3.5 umol/kg administered intraperitoneally (*P<0.05). It counts as functional. In short, it runs like this:
as §2

As to `C=CCN[C@@H]1CCc2cccc(OC)c2[C@@H]1C(=O)OC`, the Time in [1] turned out to be 0.7 s; in assay [2], 1.1 s; in [3] it was 120 s; in assay [4], 56 s; in [5] it was 1 s; in [6] it was 0.8 s.

Consider `CCCN(C)[C@@H]1CCc2cccc(OC)c2[C@@H]1CO`, for which the results for the ED50 in [7] and in [11] were 32 µmol/kg and 5.7 µmol/kg, respectively. Also, the Time in [8] amounted to 269 s; in assay [9], 43 s; in assay [10], 1.1 s; in assay [13], 329 s; in assay [14], 6 s; in [15] it was 1.7 s. In addition, the Time is reported as 2.1 s in assay [16], 2 s in [17], 125 s in assay [18] and 1.7 s in assay [19]. In [12], the TMP.decrease is 9.1 degrees F and 5 degrees F.

Take `C=CC[C@H]1c2c(O)cccc2CC[C@H]1NCCC`: the ED50 in assay [7] stood at 61 µmol/kg; in assay [11] it was 1.1 µmol/kg; in assay [29] it was 0.09 µmol/kg. Also, the Change is reported as -53% in [20] and 14% in assay [27]. The values for the Max decrease in assay [21] and in assay [26] were 10 and 55, respectively. Moreover, the Time came to 3.8 s in assay [22], 2.9 s in [24], 2.8 s in assay [25] and 3.9 s in assay [28]. The compound also registered a BP in assay [23] of 77%. The TMP.decrease in [12] was 9.5 degrees F and 6.9 degrees F.

In the case of `CCCN[C@@H]1CCc2cccc(O)c2[C@@H]1CCC`, the results for the ED50 in assay [7] and in assay [11] were 46 µmol/kg and 6.1 µmol/kg, respectively. For the same compound, the Time in assay [30] came to 1.3 s; in assay [31], 1.1 s; in assay [32], 146 s; in assay [10], 1.1 s; in assay [33] it was 125 s; in assay [34], 28 s. Also, the Time in assay [35] is listed as 54 s; in [36] it was 8 s; in assay [37], 1.1 s; in assay [38], 11 s; in assay [39], 97 s. Besides, the TMP.decrease in [12] was 10.4 degrees F and 7.5 degrees F.

By ED50 is commonly meant the midpoint of the dose-response relation.

Source of the values: ChEMBL document CHEMBL1126613, “Centrally acting serotonergic agents. Synthesis and structure-activity relationships of C-1- or C-3-substituted derivatives of 8-hydroxy-2-(di-n-propylamino)tetralin” (J Med Chem, 1993).
